According to ChEMBL document CHEMBL4043300, “2 H-1,2,3-Triazole-Based Dipeptidyl Nitriles: Potent, Selective, and Trypanocidal Rhodesain Inhibitors by Structure-Based Design” (J Med Chem, 2018):
pIC50, pKi: −log10 of the molar value. ≈ marks a conversion by molar mass, not a printed value.

Columns and labels:
[1] = Solubility of the compound at pH 6.5 by LYSA; format: physicochemical; settings: buffer
In short: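 Lyophilization solubility assay at pH 6.5.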

Rhodesain = Rhodesain (Trypanosoma brucei rhodesiense, UniProt Q95PM0); assay: Inhibition of Trypanosoma brucei rhodesiense rhodesain using Cbz-Phe-Arg-AMC as substrate by fluorimetric method
Rhodesain, sequence (Q95PM0 whole entry): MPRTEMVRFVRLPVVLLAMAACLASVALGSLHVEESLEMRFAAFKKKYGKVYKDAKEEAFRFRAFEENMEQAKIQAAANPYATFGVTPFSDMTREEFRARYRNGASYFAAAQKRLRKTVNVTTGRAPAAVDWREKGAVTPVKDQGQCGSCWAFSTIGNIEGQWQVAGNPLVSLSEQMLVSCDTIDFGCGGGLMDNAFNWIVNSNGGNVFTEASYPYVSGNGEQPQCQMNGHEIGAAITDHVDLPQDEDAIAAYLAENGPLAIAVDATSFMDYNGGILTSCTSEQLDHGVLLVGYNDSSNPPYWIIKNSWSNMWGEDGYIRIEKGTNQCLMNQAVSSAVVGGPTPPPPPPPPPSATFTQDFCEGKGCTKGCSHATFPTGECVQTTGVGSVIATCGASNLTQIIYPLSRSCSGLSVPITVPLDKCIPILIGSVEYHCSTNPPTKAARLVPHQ
In short: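 Fluorescence-based assay run at 25 °C in 50 mM sodium acetate pH 5.5 with 5 mM EDTA, 200 mM NaCl and 0.005% Brij35. IC50 values were converted to Ki with the Cheng-Prusoff equation. Values are the average of two measurements, each done in duplicate.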

Procathepsin L = Procathepsin L (Homo sapiens, UniProt P07711); assay: Inhibition of human CatL using Cbz-Phe-Arg-AMC as substrate measured over 30 mins by fluorimetric method
Procathepsin L, sequence (P07711 whole entry): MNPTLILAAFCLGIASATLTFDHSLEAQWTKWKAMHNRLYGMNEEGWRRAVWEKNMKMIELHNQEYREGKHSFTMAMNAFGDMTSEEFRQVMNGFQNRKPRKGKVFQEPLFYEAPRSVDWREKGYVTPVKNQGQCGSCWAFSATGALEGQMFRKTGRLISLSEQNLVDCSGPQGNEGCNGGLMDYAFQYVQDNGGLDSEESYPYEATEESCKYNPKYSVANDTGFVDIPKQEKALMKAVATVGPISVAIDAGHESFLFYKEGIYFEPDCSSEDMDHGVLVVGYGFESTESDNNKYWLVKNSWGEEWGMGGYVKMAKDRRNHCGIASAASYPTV
In short: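 Human cathepsin L in a fluorimetric assay in 50 mM Tris pH 6.5, 5 mM EDTA, 200 mM NaCl, 0.005% Brij35 at 25 °C. Ki was calculated from IC50 by Cheng-Prusoff. Value is the average of two measurements, each in duplicate.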

[2] = Selectivity index, ratio of Ki for human CatL to Ki for Trypanosoma brucei rhodesiense rhodesain
In short: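 Ki(hCatL)/Ki(RD). Fluorimetric assays at 25 °C: RD in 50 mM sodium acetate pH 5.5; hCatL in 50 mM Tris pH 6.5; both buffers with 5 mM EDTA, 200 mM NaCl, 0.005% Brij35. Ki derived from IC50 by Cheng-Prusoff. Each value is the mean of two measurements, each done in duplicate.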

[3] = tested on: Trypanosoma brucei rhodesiense; assay: Antitrypanosomal activity against bloodstream form of Trypanosoma brucei rhodesiense STIB 900 assessed as parasite growth inhibition after 72 hrs by Alamar blue assay; format: functional; settings: STIB 900, 72 h
In short: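 Standard 72 h growth-inhibition assay with STIB 900 bloodstream trypomastigotes and Alamar Blue read-out. Value is the mean of at least 2 measurements.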

L6 = assay: Cytotoxicity against rat L6 cells after 72 hrs by Alamar blue assay; format: cell-based; settings: L6, 72 h
In short: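 Rat skeletal myoblast L6 cells in an Alamar Blue growth-inhibition assay. Value is the mean of at least 2 measurements.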

[4] = tested on: Trypanosoma brucei rhodesiense; assay: Antitrypanosomal activity against bloodstream form of Trypanosoma brucei rhodesiense STIB 900 assessed as parasite growth inhibition after 2 hrs by Alamar blue assay; format: functional; settings: STIB 900, 2 h
In short: (§1)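 Bloodstream STIB 900 trypomastigotes, 1x10⁴ per well, exposed to eleven 3-fold serial dilutions at 37 °C/5% CO₂ for the stated pulse time. Parasites were then pelleted and washed four times, and an aliquot was regrown 72 h drug-free in triplicate plates. Resazurin was added for 2–4 h, fluorescence read at ex 536/em 588 nm, and IC50 taken by linear regression of sigmoidal curves. Melarsoprol served as control.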

[5] = tested on: Trypanosoma brucei rhodesiense; assay: Antitrypanosomal activity against bloodstream form of Trypanosoma brucei rhodesiense STIB 900 assessed as parasite growth inhibition after 6 hrs by Alamar blue assay; format: functional; settings: STIB 900, 6 h; in short: as §1
[6] = tested on: Trypanosoma brucei rhodesiense; assay: Antitrypanosomal activity against bloodstream form of Trypanosoma brucei rhodesiense STIB 900 assessed as parasite growth inhibition after 16 hrs by Alamar blue assay; format: functional; settings: STIB 900, 16 h; in short: as §1
[7] = tested on: Trypanosoma brucei rhodesiense; assay: Antitrypanosomal activity against bloodstream form of Trypanosoma brucei rhodesiense STIB 900 assessed as parasite growth inhibition after 24 hrs by Alamar blue assay; format: functional; settings: STIB 900, 24 h; in short: as §1
[8] = tested on: Trypanosoma brucei rhodesiense; assay: Antitrypanosomal activity against bloodstream form of Trypanosoma brucei rhodesiense STIB 900 assessed as parasite growth inhibition after 48 hrs by Alamar blue assay; format: functional; settings: STIB 900, 48 h; in short: as §1
[9] = Intrinsic clearance in human liver microsomes at 2 uM after 30 mins in presence of NADPH by LC-MS/MS method; format: ADME, microsome; settings: read-out: CLH
[10] = Intrinsic clearance in mouse liver microsomes at 2 uM after 30 mins in presence of NADPH by LC-MS/MS method; format: ADME, microsome; settings: read-out: CLH
Cytochrome P450 3A4 = Cytochrome P450 3A4 (Homo sapiens, UniProt P08684); assay: Inhibition of CYP3A4 in human liver microsomes using DBF as substrate by fluorescence assay; format: ADME
Cytochrome P450 3A4, sequence (P08684 whole entry): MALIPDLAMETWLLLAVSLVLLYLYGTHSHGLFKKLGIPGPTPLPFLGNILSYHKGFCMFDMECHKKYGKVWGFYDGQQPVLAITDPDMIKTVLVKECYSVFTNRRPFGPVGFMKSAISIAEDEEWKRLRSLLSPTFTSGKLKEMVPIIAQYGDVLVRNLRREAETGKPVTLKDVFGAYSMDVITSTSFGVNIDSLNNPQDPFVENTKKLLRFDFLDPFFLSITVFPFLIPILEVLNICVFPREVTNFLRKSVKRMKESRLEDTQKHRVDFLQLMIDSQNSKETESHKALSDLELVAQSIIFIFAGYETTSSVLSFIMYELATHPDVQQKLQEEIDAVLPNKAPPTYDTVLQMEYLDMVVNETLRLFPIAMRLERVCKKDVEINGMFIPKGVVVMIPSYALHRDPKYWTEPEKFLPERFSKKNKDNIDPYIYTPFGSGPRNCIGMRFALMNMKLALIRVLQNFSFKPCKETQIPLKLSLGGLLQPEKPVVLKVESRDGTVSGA
In short: (§2)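 Human liver microsomes with CYP-selective substrate metabolism reactions for 2C9, 2D6 and 3A4.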

Cytochrome P450 2D6 = Cytochrome P450 2D6 (Homo sapiens, UniProt P10635); assay: Inhibition of CYP2D6 in human liver microsomes using AMMC as substrate by fluorescence assay; format: ADME; in short: as §2
Cytochrome P450 2D6, sequence (P10635 whole entry): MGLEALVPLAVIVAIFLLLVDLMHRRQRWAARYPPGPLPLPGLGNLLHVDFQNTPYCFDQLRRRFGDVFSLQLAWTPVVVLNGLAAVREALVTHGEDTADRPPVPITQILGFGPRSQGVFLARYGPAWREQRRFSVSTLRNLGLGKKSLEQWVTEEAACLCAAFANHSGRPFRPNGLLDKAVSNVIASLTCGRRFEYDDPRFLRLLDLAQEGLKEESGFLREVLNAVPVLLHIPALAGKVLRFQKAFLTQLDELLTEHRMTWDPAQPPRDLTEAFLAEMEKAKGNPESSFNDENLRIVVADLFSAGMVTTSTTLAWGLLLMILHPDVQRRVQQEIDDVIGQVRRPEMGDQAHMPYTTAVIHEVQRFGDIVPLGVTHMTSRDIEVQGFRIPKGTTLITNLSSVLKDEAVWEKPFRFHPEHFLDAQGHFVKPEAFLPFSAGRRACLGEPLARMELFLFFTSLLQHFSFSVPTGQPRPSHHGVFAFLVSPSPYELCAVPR

Cytochrome P450 2C9 = Cytochrome P450 2C9 (Homo sapiens, UniProt P11712); assay: Inhibition of CYP2C9 in human liver microsomes using MFC as substrate by fluorescence assay; format: ADME; in short: as §2
Cytochrome P450 2C9, sequence (P11712 whole entry): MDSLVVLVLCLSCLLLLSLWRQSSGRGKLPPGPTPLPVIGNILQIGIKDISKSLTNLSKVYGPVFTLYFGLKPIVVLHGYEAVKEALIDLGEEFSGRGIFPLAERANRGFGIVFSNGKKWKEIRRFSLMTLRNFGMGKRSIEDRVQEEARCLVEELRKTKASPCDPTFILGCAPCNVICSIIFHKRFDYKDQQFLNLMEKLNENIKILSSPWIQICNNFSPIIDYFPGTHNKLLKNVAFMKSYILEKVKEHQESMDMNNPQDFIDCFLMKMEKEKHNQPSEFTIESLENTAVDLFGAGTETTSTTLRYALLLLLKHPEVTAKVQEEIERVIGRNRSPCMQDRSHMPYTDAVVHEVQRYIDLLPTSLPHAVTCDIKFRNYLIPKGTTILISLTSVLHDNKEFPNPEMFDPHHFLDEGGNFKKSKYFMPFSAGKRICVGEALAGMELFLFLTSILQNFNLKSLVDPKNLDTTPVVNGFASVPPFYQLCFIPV

MDR1 (P-gp) = assay: Efflux ratio of permeability across pig LLC-PK1 cells expressing human MDR1 at 1 uM after 3.5 hrs by LC-MS/MS analysis; format: ADME, cell-based, Sus scrofa
In short: (§3)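 LLC-PK1 monolayers stably transfected with human MDR1 or mouse Mdr1a, grown in Medium 199/10% FCS with colchicine on permeable inserts and used day 4 after seeding. 1 μM compound added apical or basolateral; transport run in both directions in triplicate, 37 °C, 5% CO₂. Donor and receiver sampled at 3.5 h, quantified by LC–MS/MS. Lucifer yellow checked monolayer tightness.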

Mdr1a (P-gp) = assay: Efflux ratio of permeability across pig LLC-PK1 cells expressing mouse Mdr1a at 1 uM after 3.5 hrs by LC-MS/MS analysis; format: ADME, cell-based, Sus scrofa; in short: as §3
[11] = Selectivity index, ratio of IC50 for rat L6 cells to IC50 for bloodstream form of Trypanosoma brucei rhodesiense STIB 900; format: toxicity; settings: read-out: Ratio IC50
In short: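 Ratio of L-6 rat skeletal myoblast IC50 to T. b. rhodesiense STIB 900 bloodstream trypomastigote IC50, both from Alamar Blue growth-inhibition assays. Each IC50 is the mean of at least 2 measurements.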

[12] = Octanol-water intrinsic distribution co-efficient, log D of the compound at 100 uM at pH 7.4 after 16 to 22 hrs by CAMDIS assay; format: physicochemical
In short: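 Octanol/aqueous buffer (pH 7.4) intrinsic distribution coefficient measured in the CAMDIS carrier-mediated distribution system.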

[13] = Permeability of the compound after 15 hrs by PAMPA; format: physicochemical; settings: read-out: permeability
[14] = Half life in C57BL/6J mouse at 1.3 mg/kg, iv as bolus dose by LC-MS/MS analysis; format: ADME, organism-based; settings: in vivo
In short: (§4)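 Mice received intravenous compound in N-methylpyrrolidinone / 40% aqueous hydroxypropyl-γ-cyclodextrin (30/70). Blood was drawn into K₂EDTA at 5 min, 15 min, 30 min, 1, 2, 4 and 8 h, and plasma was separated at 3000 × g for 5 min at 4 °C and stored at -20 °C. Plasma levels were measured by LC–MS/MS, and parameters derived by non-compartmental analysis.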

[15] = Clearance in C57BL/6J mouse at 1.3 mg/kg, iv as bolus dose by LC-MS/MS analysis; format: ADME, organism-based; settings: in vivo; in short: as §4
[16] = Volume of distribution at steady state in C57BL/6J mouse at 1.3 mg/kg, iv as bolus dose by LC-MS/MS analysis; format: ADME, organism-based; settings: in vivo, read-out: Vdss; in short: as §4
[17] = Half life in C57BL/6J mouse at 1.5 mg/kg, iv as bolus dose by LC-MS/MS analysis; format: ADME, organism-based; settings: in vivo
In short: (§5)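 Mice given single i.v. dose in N-methylpyrrolidinone / 40% (v/v) aqueous hydroxypropyl-γ-cyclodextrin (30/70 v/v). Blood into K₂EDTA at 5 min, 15 min, 30 min, 1, 2, 4, 8 h, sublingually or by terminal cardiac puncture under isoflurane. Plasma spun at 3000 × g, 5 min, 4 °C, stored at -20 °C. Plasma levels by LC–MS/MS; parameters by non-compartmental analysis.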

[18] = Clearance in C57BL/6J mouse at 1.5 mg/kg, iv as bolus dose by LC-MS/MS analysis; format: ADME, organism-based; settings: in vivo; in short: as §5
[19] = Volume of distribution at steady state in C57BL/6J mouse at 1.5 mg/kg, iv as bolus dose by LC-MS/MS analysis; format: ADME, organism-based; settings: in vivo, read-out: Vdss; in short: as §5
[20] = Unbound fraction in human plasma; format: ADME, cell-free
[21] = tested on: Trypanosoma brucei rhodesiense; assay: Antitrypanosomal activity against bloodstream form of Trypanosoma brucei rhodesiense STIB 900 infected in NMRI mouse assessed as reduction of parasitemia at 50 mg/kg, po administered for 3 consecutive days starting 1 day post infection measured at 24 hrs post last dose relative to control; format: functional; parameters: scale not given: the % may be the effect or the level left
In short: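 Female mice infected with STIB900 were dosed orally at 50 mg/kg/day on three consecutive days, starting 1 day post-infection. Compound was in 100% DMSO diluted 10-fold in distilled water, given at 0.1 mL/10 g. Tail-blood parasitaemia was measured 24 h after the last dose versus 4 untreated infected controls. Values are means of 2 mice.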

In the case of N#CC1(NC(=O)[C@H](Cc2ccc(OC(F)(F)F)c(Cl)c2)NC(=O)c2cnn(-c3ccc(F)cc3)n2)CC1, the solubility [1] was < 0.3 µg/mL, the pKi (Rhodesain) was 8.13 and the pKi (Procathepsin L) was 6.58. It also gave a Ratio Ki [2] of 36, a pIC50 [3] of 8.05 and a pIC50 (L6) of 4.73. The pIC50 [4] was < 6.00, the pIC50 [5] was < 6.00 and the pIC50 [6] was < 6.00. The pIC50 [7] was 6.35, the pIC50 [8] was 7.19 and the microsomal CLint at 2 µM [9] was < 10 µL/min/mg. The microsomal CLint at 2 µM [10] was < 10 µL/min/mg, the pIC50 (Cytochrome P450 3A4) was < 4.30 and the pIC50 (Cytochrome P450 2D6) was 5.52. For the same compound, the pIC50 (Cytochrome P450 2C9) was 5.05, the efflux ratio at 3.5 h, 1 µM (MDR1 (P-gp)) was 6 and the efflux ratio at 3.5 h, 1 µM (Mdr1a (P-gp)) was 20. It also gave a selectivity ratio [11] of 2090.

In the case of CC(C)(C)n1ncc(C(=O)N[C@@H](Cc2ccc(OC(F)(F)F)c(Cl)c2)C(=O)NC2(C#N)CC2)n1, the logD at 100 µM [12] was 4.87, the solubility [1] was 0.9 µg/mL (≈ 1.8 µM) and the pKi (Rhodesain) was 7.51. It also gave a pKi (Procathepsin L) of 8.10, a Ratio Ki [2] of 0.3 and a pIC50 [3] of 8.40. The pIC50 (L6) was 5.12, the microsomal CLint at 2 µM [9] was < 10 µL/min/mg and the microsomal CLint at 2 µM [10] was 17 µL/min/mg. The Papp at 15 h [13] was 2.86 ×10⁻⁶ cm/s, the pIC50 (Cytochrome P450 3A4) was < 4.30 and the pIC50 (Cytochrome P450 2D6) was 6.30. The pIC50 (Cytochrome P450 2C9) was 5.30, the half-life [14] was 1.3 h and the clearance [15] was 17 mL/min/kg. It also gave a Vd [16] of 1.7 L/kg and a selectivity ratio [11] of 1900.

CC(C)n1ncc(C(=O)N[C@@H](Cc2ccc(OC(F)(F)F)c(Cl)c2)C(=O)NC2(C#N)CC2)n1 gave a logD at 100 µM [12] of 4.61, a solubility [1] of 4 µg/mL (≈ 8.25 µM) and a pKi (Rhodesain) of 7.74. The pKi (Procathepsin L) was 8.40, the Ratio Ki [2] was 0.2 and the pIC50 [3] was 8.40. For the same compound, the pIC50 (L6) was < 5.00, the microsomal CLint at 2 µM [9] was 11 µL/min/mg and the microsomal CLint at 2 µM [10] was 26 µL/min/mg. The Papp at 15 h [13] was 0.138 ×10⁻⁶ cm/s, the half-life [17] was 1.53 h and the clearance [18] was 32.9 mL/min/kg. For the same compound, the Vd [19] was 3 L/kg and the fraction unbound [20] was 0.0826.

For N#CC1(NC(=O)[C@H](Cc2ccc(Cl)c(Cl)c2)NC(=O)c2cnn(-c3ccc(F)cc3)n2)CC1, the solubility [1] was < 0.3 µg/mL, the pKi (Rhodesain) was 8.70 and the pKi (Procathepsin L) was 6.88. The Ratio Ki [2] was 66, the pIC50 [3] was 8.15 and the pIC50 (L6) was 5.01. For the same compound, the microsomal CLint at 2 µM [9] was < 10 µL/min/mg, the microsomal CLint at 2 µM [10] was < 10 µL/min/mg and the Papp at 15 h [13] was 1.07 ×10⁻⁶ cm/s. The pIC50 (Cytochrome P450 3A4) was < 4.30, the pIC50 (Cytochrome P450 2D6) was 5.30 and the pIC50 (Cytochrome P450 2C9) was 5.40. The half-life [14] was > 6.4 h, the clearance [15] was < 4.6 mL/min/kg and the Vd [16] was < 2.5 L/kg. For the same compound, the Activity [21] was 47.2% and the selectivity ratio [11] was 1390.
